# Legend:
# Assay type in all cases: functional
# Vero [1] = assay: Evaluation in Vero cell cultures for cytotoxicity that is to cause microscopically detectable alteration of normal cell morphology; conditions: Chlorocebus sabaeus
# Procedure, shortened: (§1)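 Vero cultures were infected with parainfluenza-3, reovirus-1, Sindbis, Coxsackie B4 or Semliki forest virus. Values are concentrations giving 50% reduction of virus-induced cytopathogenicity, or a microscopically detectable alteration of normal cell morphology for cytotoxicity. Each is the average of two separate experiments.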
# Vero [2] = assay: Evaluation for antiviral activity against reo virus-1 in Vero cell cultures (Concentration required to reduce virus-induced cytopathogenicity by 50%); conditions: Chlorocebus sabaeus; procedure, shortened: as §1
# [3] = Evaluated for antiviral activity against herpes simplex virus-1(KOS) in primary rabbit kidney cell cultures(PRK) (Concentration required to reduce virus-induced cytopathogenicity by 50%); conditions: Oryctolagus cuniculus
# HeLa [4] = assay: Evaluation for antiviral activity against Coxsackie virus B4 in HeLa cell cultures (Concentration required to reduce virus-induced cytopathogenicity by 50%); conditions: Homo sapiens
# Procedure, shortened: (§2)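 HeLa cultures were infected with respiratory syncytial, vesicular stomatitis, Coxsackie B4 or polio-1 virus. The antiviral end-point is 50% reduction of virus-induced cytopathogenicity. Cytotoxicity is the minimum concentration producing microscopically detectable alteration of normal cell morphology.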
# [5] = Evaluation in PRK cell cultures for cytotoxicity that is to cause microscopically detectable alteration of normal cell morphology; conditions: Oryctolagus cuniculus
# HeLa [6] = assay: Evaluation for antiviral activity against polio virus-1 in HeLa cell cultures (Concentration required to reduce virus-induced cytopathogenicity by 50%); conditions: Homo sapiens; procedure, shortened: as §2
# [7] = Evaluation for antiviral activity against vesicular stomatitis virus in primary rabbit kidney cell cultures(PRK) (Concentration required to reduce virus-induced cytopathogenicity by 50%); conditions: Oryctolagus cuniculus
# HeLa [8] = assay: Evaluation in HeLa cell cultures for cytotoxicity that is to cause microscopically detectable alteration of normal cell morphology; conditions: Homo sapiens; procedure, shortened: as §2
# Vero [9] = assay: Evaluation for antiviral activity against Sindbis virus in Vero cell cultures (Concentration required to reduce virus-induced cytopathogenicity by 50%); conditions: Chlorocebus sabaeus; procedure, shortened: as §1
# [10] = Evaluation for antiviral activity against herpes simplex virus-2(Lyons) in primary rabbit kidney cell cultures(PRK) (Concentration required to reduce virus-induced cytopathogenicity by 50%); conditions: Oryctolagus cuniculus
# Vero [11] = assay: Evaluation for antiviral activity against forest virus in Vero cell cultures (Concentration required to reduce virus-induced cytopathogenicity by 50%); conditions: Chlorocebus sabaeus; procedure, shortened: as §1
# [12] = Evaluation for antiviral activity against vaccinia virus in primary rabbit kidney cell cultures(PRK) (Concentration required to reduce virus-induced cytopathogenicity by 50%); conditions: Oryctolagus cuniculus
# Vero [13] = assay: Evaluation for antiviral activity against parainfluenza-3 virus in Vero cell cultures (Concentration required to reduce virus-induced cytopathogenicity by 50%); conditions: Chlorocebus sabaeus; procedure, shortened: as §1
# HeLa [14] = assay: Evaluation for antiviral activity against vesicular stomatitis virus in HeLa cell cultures (Concentration required to reduce virus-induced cytopathogenicity by 50%); conditions: Homo sapiens; procedure, shortened: as §2
# Vero [15] = assay: Evaluation for antiviral activity against Coxsackie virus B4 in Vero cell cultures (Concentration required to reduce virus-induced cytopathogenicity by 50%); conditions: Chlorocebus sabaeus; procedure, shortened: as §1
# L1210 = assay: Inhibitory effect on the proliferation of murine leukemia cells (L1210); conditions: Mus musculus, read-out: ID50 (the source's name)
# Procedure, shortened: (§3)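 Proliferation assay in murine leukemia L1210, human T-lymphoblast Molt-4F and human T-lymphocyte MT-4 cells. ID50 is the dose inhibiting tumor cell proliferation by 50%, expressed in μg/mL.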
# MOLT-4F = assay: Inhibitory effect on the proliferation of human T-lymphoblast cells (Molt-4F); conditions: read-out: ID50 (the source's name); procedure, shortened: as §3
# MT4 = assay: Inhibitory effect on the proliferation of human T-lymphocyte (MT-4); conditions: read-out: ID50 (the source's name); procedure, shortened: as §3
# [16] = Evaluation for antiviral activity against herpes simplex virus-2(196) in primary rabbit kidney cell cultures(PRK) (Concentration required to reduce virus-induced cytopathogenicity by 50%); conditions: Oryctolagus cuniculus
# [17] = Evaluation for antiviral activity against herpes simplex virus-1 (McIntyre) in primary rabbit kidney cell cultures(PRK) (Concentration required to reduce virus-induced cytopathogenicity by 50%); conditions: Oryctolagus cuniculus
# [18] = Evaluation for antiviral activity against herpes simplex virus-1(F) in primary rabbit kidney cell cultures(PRK) (Concentration required to reduce virus-induced cytopathogenicity by 50%); conditions: Oryctolagus cuniculus
# [19] = Evaluation for antiviral activity against herpes simplex virus-2(G) in primary rabbit kidney cell cultures(PRK) (Concentration required to reduce virus-induced cytopathogenicity by 50%); conditions: Oryctolagus cuniculus
# [20] = Evaluation for antiviral activity against herpes simplex virus-1(TK-) (B2006) in primary rabbit kidney cell cultures(PRK) (Concentration required to reduce virus-induced cytopathogenicity by 50%); conditions: Oryctolagus cuniculus
# MDCK = assay: Compound was evaluated in MDCK cell cultures for cytotoxicity that is to cause microscopically detectable alteration of normal cell morphology; conditions: Canis lupus familiaris
# Procedure, shortened: (§4)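 Influenza A and B virus replication in MDCK cultures. Antiviral value is the concentration giving 50% reduction of virus-induced cytopathogenicity. Cytotoxicity is the concentration causing a microscopically detectable change in normal cell morphology.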
# Influenza A virus = assay: Concentration required to reduce influenza virus A (ishikawa) induced cytopathogenicity by 50%; procedure, shortened: as §4
# HeLa [21] = assay: Compound was evaluated for antiviral activity against respiratory syncitial virus (long) in HeLa cell cultures (Concentration required to reduce virus-induced cytopathogenicity by 50%); conditions: Homo sapiens; procedure, shortened: as §2
# Influenza B virus = assay: Concentration required to reduce influenza virus B (singapore) induced cytopathogenicity by 50%; procedure, shortened: as §4
SMILES,MCC (Vero [1]),MIC (Vero [2]),MIC [3],MIC (HeLa [4]),MCC [5],MIC (HeLa [6]),MIC [7],MCC (HeLa [8]),MIC (Vero [9]),MIC [10],MIC (Vero [11]),MIC [12],MIC (Vero [13]),MIC (HeLa [14]),MIC (Vero [15]),MIC [16],MIC [17],MIC [18],MIC [19],MIC [20],other results
Cn1c2c(c3ccccc31)CCN1OCSC[C@@H](N)[C@H]21,> 40 µg/mL,> 10 µg/mL,> 10 µg/mL,> 10 µg/mL,40 µg/mL,> 10 µg/mL,> 10 µg/mL,> 10 µg/mL,> 10 µg/mL,> 10 µg/mL,> 10 µg/mL,> 10 µg/mL,> 10 µg/mL,> 10 µg/mL,> 10 µg/mL,,,,,,
Cn1c2c(c3ccccc31)CCN1OCSC[C@@H](N)[C@@H]21,> 20 µg/mL,1 µg/mL,3 µg/mL,7 µg/mL,> 40 µg/mL,2 µg/mL,7 µg/mL,> 10 µg/mL,2 µg/mL,0.7 µg/mL,2 µg/mL,1.5 µg/mL,0.7 µg/mL,7 µg/mL,0.7 µg/mL,1 µg/mL,0.7 µg/mL,2 µg/mL,0.7 µg/mL,7 µg/mL,IC50 (L1210): 0.56 µg/mL; IC50 (MOLT-4F): 0.37 µg/mL; IC50 (MT4): 0.69 µg/mL
N[C@H]1CSCON2CCc3c([nH]c4ccccc34)[C@@H]12,40 µg/mL,20 µg/mL,2 µg/mL,> 10 µg/mL,> 10 µg/mL,> 10 µg/mL,2 µg/mL,40 µg/mL,20 µg/mL,2 µg/mL,10 µg/mL,2 µg/mL,7 µg/mL,7 µg/mL,7 µg/mL,2 µg/mL,2 µg/mL,2 µg/mL,2 µg/mL,7 µg/mL,MCC (MDCK): 40 µg/mL; MIC (Influenza A virus): 3 µg/mL; IC50 (L1210): 1.24 µg/mL; IC50 (MOLT-4F): 1.54 µg/mL; MIC (HeLa [21]): 3 µg/mL; MIC (Influenza B virus): 3 µg/mL
C[C@@H]1CSCON2CCc3c([nH]c4ccccc34)[C@H]12,> 100 µg/mL,> 40 µg/mL,> 100 µg/mL,> 40 µg/mL,> 100 µg/mL,> 40 µg/mL,> 100 µg/mL,40 µg/mL,20 µg/mL,,> 40 µg/mL,> 100 µg/mL,> 40 µg/mL,> 40 µg/mL,20 µg/mL,,,,> 100 µg/mL,,
O[C@@H]1CSCON2CCc3c([nH]c4ccccc34)[C@@H]12,> 100 µg/mL,> 40 µg/mL,> 100 µg/mL,> 40 µg/mL,> 100 µg/mL,> 100 µg/mL,> 100 µg/mL,100 µg/mL,20 µg/mL,,> 40 µg/mL,> 100 µg/mL,> 40 µg/mL,> 100 µg/mL,> 40 µg/mL,,,,> 100 µg/mL,,MCC (MDCK): 3 µg/mL; MIC (Influenza A virus): > 1.6 µg/mL; MIC (Influenza B virus): > 1.6 µg/mL
Nc1nccc2c1ncn2[C@@H]1C[C@H](CO)[C@@H](O)[C@H]1O [3-DEAZAARISTEROMYCIN A],> 400 µg/mL,2 µg/mL,> 200 µg/mL,> 400 µg/mL,> 400 µg/mL,> 400 µg/mL,2 µg/mL,> 400 µg/mL,20 µg/mL,> 200 µg/mL,> 400 µg/mL,0.7 µg/mL,2 µg/mL,2 µg/mL,20 µg/mL,> 200 µg/mL,> 200 µg/mL,> 200 µg/mL,> 200 µg/mL,150 µg/mL,
O=c1[nH]c(=O)n([C@H]2C[C@H](O)[C@@H](CO)O2)cc1/C=C/Br [BRIVUDINE],> 400 µg/mL,> 400 µg/mL,,> 400 µg/mL,> 400 µg/mL,> 400 µg/mL,> 200 µg/mL,> 400 µg/mL,> 400 µg/mL,70 µg/mL,> 400 µg/mL,7 µg/mL,> 400 µg/mL,> 400 µg/mL,> 400 µg/mL,70 µg/mL,0.02 µg/mL,0.02 µg/mL,7 µg/mL,150 µg/mL,
NC(=O)c1ncn([C@@H]2O[C@H](CO)[C@@H](O)[C@H]2O)n1 [RIBAVIRIN],> 400 µg/mL,70 µg/mL,> 200 µg/mL,70 µg/mL,> 400 µg/mL,70 µg/mL,> 400 µg/mL,> 400 µg/mL,40 µg/mL,> 200 µg/mL,40 µg/mL,20 µg/mL,20 µg/mL,20 µg/mL,70 µg/mL,> 200 µg/mL,> 200 µg/mL,> 200 µg/mL,> 200 µg/mL,> 200 µg/mL,MCC (MDCK): > 200 µg/mL; MIC (Influenza A virus): 15 µg/mL; MIC (HeLa [21]): 3 µg/mL; MIC (Influenza B virus): 15 µg/mL

# Source: ChEMBL document CHEMBL1125540, “Antiviral and antitumor structure-activity relationship studies on tetracyclic eudistomines” (1992)
